Screening data as filed in PubChem BioAssay.
ABCB1 inh – ABCB1 efflux pump inhibitors, primary screen, cell-based, multiplex, flow cytometry, ABCG2 counter-screen. ATP-dependent translocase ABCB1 (Homo sapiens), P08183. CCRF-Adr cells, JC-1 efflux. inhibition, % at 6.6 µM. 0.067% of 190,000 active. AID 1326, 2008; in the data active means inhibition above about 40%;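 further: 0% = vehicle and 100% = reference inhibitor; higher value means more JC-1 retained so stronger ABCB1 efflux block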
ABCG2 block – ABCG2 efflux pump inhibitors, primary screen, multiplex with ABCB1, IgMXP3 cells, flow cytometry; Broad substrate specificity ATP-binding cassette transporter ABCG2 (Homo sapiens), Q9UNQ0; JC-1 efflux; inhibition, % at 6.6 µM; 0.1% of 190,000 active; AID 1325, 2008;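 active means inhibition above 80%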;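 further: 0% = DMSO and 100% = nicardipine control wells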
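material = IgMXP3 (ABCG2) plus far-red-tagged CCRF-Adr (ABCB1) cells | amount = 3 million cells/mL, equal mix of both lines | also added = JC-1 transporter substrate | dosing = one concentration, 6.6 µM final | schedule = 10 min at 25 °C | measured by = flow cytometric JC-1 green MFI at 530 nm | read-out basis = percent efflux inhibition, scaled nicardipine 100% to DMSO 0%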
PKD1 inh – inhibitors of human PKD1 kinase, biochemical, fluorescence polarization | Serine/threonine-protein kinase D1 (Homo sapiens), Q15139 | PKD1 kinase fluorescence polarization assay | inhibition, % (test concentration not listed) | 0.056% of 200,000 active | AID 797, 2007
Avidin bead fluor – green autofluorescence of compounds with avidin beads – biophysical, 488/530 nm, flow cytometry, artefact control, profiling panel; 0.38% of 220,000 active; fluorescence (KMESF) at 10 µM; compound fluorescence 488/530 nm; hits give high values; in the data active means fluorescence above about 47
GSH fluor – compound fluorescence on glutathione beads, profiling panel, artefact control, biophysical, 488/530 nm, flow cytometry. AID 1776, 2009. GSH beads flow cytometry, compound fluorescence 488/530 nm; hits give high values. fluorescence (KMESF) at 10 µM. 0.25% of 190,000 active; in the data active means fluorescence above about 89;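 further: glutathione beads carrying GST-tagged Bcl family fusion proteins plus one bare bead set; values are compound well signal with DMSO vehicle wells as background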
Lmaj promast – Leishmania major promastigote growth inhibition, primary screen; Leishmania major promastigotes, resazurin fluorescence viability; inhibition, % at 10 µM; 9% of 200,000 active;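 further: promastigotes grown with compound for 44 hours at 28 °C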
Active calls of the source: *; . = not tested or not shown. Many of the other results were omitted from the sample, so hits are more common in it than they were. Unless noted, no stated cut-off is given here; in the data, active means inhibition above about 50%; inactive means the rest.

SMILES	ABCB1 inh	ABCG2 block	PKD1 inh	Avidin bead fluor	GSH fluor	Lmaj promast
CC1CN(CC(O)COCc2ccc3c(c2)OCO3)CC(C)O1 (configuration not stated)	0	1	1	10	13	69*
Cc1ccc2nc(NC(=O)CN(C)S(=O)(=O)c3ccc(Br)s3)sc2c1	0	0	5	16	11	99*
CN(C)CCCN(Cc1ccccc1)C(=S)Nc1ccc(SC(F)F)cc1	2	5	2	13	9	100*
COC(=O)CSc1nc(-c2ccccc2)c2c(c1C#N)CCCC2	1	2	-8	6	260*	-2
COc1ccc(CCNC(=O)c2cc(-c3ccc(Cl)c(Cl)c3)oc2C)cc1	0	28	-1	13	11	2
CC(NC(=O)CCCn1cc([N+](=O)[O-])cn1)c1ccccc1 (configuration not stated)	1	11	-2	10	13	1
Cc1ccc(NS(=O)(=O)c2ccc(NC(=O)CN(c3cc([N+](=O)[O-])ccc3C)S(C)(=O)=O)cc2)c(C)c1	0	-1	-3	11	27	1
NCC/C=C1/c2ccccc2CSc2ccccc21	0	-1	-2	.	18	54*
CCOC(=O)c1c(N)c2cc([N+](=O)[O-])ccc2n1C	.	.	.	3	.	.
Cn1nc(C(F)(F)F)c(-c2ccc(F)cc2)c1NC(=O)c1ccco1	.	.	.	61*	.	.
CCn1cc(/C=N/NC(=O)COc2cccc3cccnc23)c2ccccc21	1	8	-2	9	13	60*
Cn1c(=O)oc2cc(S(=O)(=O)NC3CCN(Cc4ccccc4)CC3)ccc21	0	3	-7	24	14	50*
Cc1ccccc1C(=O)NC(C(=O)Nc1nc2c(s1)CCCC2)C(C)C (configuration not stated)	1	3	-2	9	10	50*
Cc1ccc(C)c2c1cc(C)c1nnc(SCC(=O)NCc3ccc4c(c3)OCO4)n12	0	-5	2	16	27	70*
COc1ccc(C2CC(=O)C(C=NCCN3CCN(C(=S)Nc4ccccc4)CC3)=C(O)C2)cc1OC (configuration not stated)	0	0	-1	15	13	1
Cc1cc(C(=O)CSc2nnnn2-c2ccc(O)cc2)c(C)n1C	0	3	-1	14	11	3
CC(=O)Nc1ccc(N2CCN(Cc3ccccc3F)CC2)cc1	1	4	-3	18	49	50*
CCOC(=O)N1CCN(CCC(=O)c2ccc(OC)cc2)CC1	1	5	5	11	12	82*
CCc1ccc(CNCc2ccc(OCC(O)CN(C)Cc3ccccc3)cc2)nc1 (configuration not stated)	2	-1	-5	3	10	85*
O=C(CCN1C(=O)/C(=C\c2ccccc2Cl)SC1=S)N1CCN(c2ccccc2)CC1	1	0	1	12	29	91*
O=C1C(NS(=O)(=O)c2ccccc2)=C(N2CCN(c3ccc(F)cc3)CC2)C(=O)c2ccccc21	.	.	.	9	.	.
COc1ccc(C(=O)C2CCCN(C(=O)c3ccccc3C(C)=O)C2)cc1F (configuration not stated)	1	2	2	7	17	0
O=c1c2oc3nc4c(cc3c2ncn1CCCc1ccccc1)CCCC4	.	.	.	2	.	.
O=S(=O)(c1ccc2ccccc2c1)N1CCN(C(=S)Nc2ccc(F)c(Cl)c2)CC1	0	2	-5	15	9	90*
CCc1ccc(OCC(=O)NCc2ccco2)c(Br)c1	1	11	-10	7	18	20
